# Active and inactive are the calls of the source. The calls are words filed in the database; no cut-off is given here.
# How the values were obtained:
# DNA topoisomerase 1 [1] = biological target: T1, DNA topoisomerase 1 (Homo sapiens, UniProt P11387); assay: Inhibition of DNA topoisomerase 1
# T1 sequence (P11387 whole entry): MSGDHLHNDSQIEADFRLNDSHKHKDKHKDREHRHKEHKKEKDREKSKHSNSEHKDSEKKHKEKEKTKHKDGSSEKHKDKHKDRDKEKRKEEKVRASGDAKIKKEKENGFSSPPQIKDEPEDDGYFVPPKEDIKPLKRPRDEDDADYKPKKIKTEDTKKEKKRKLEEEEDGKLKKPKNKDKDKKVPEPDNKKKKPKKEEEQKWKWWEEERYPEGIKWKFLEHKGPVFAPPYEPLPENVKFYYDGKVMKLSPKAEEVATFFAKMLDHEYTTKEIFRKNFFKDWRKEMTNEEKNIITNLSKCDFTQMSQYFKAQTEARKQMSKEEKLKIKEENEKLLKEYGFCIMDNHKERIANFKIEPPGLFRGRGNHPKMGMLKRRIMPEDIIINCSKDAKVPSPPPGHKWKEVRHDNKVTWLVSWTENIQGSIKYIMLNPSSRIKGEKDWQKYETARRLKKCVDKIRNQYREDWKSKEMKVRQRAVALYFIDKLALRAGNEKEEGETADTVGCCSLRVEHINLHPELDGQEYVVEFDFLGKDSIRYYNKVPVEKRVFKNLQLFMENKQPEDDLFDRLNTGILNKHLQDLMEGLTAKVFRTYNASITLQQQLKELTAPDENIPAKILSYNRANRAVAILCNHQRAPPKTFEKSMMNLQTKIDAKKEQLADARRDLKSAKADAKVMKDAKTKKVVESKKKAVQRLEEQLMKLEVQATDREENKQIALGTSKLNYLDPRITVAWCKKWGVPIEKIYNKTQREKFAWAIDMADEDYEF
# Staphylococcus aureus = assay: Antimicrobial activity against Staphylococcus aureus ATCC 25923 after overnight incubation; type: functional
# Summary of the method: (§1)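 MIC read after overnight incubation of fatty acid with each organism at 37 °C. Endpoint was the highest dilution preventing growth, compared with an uninoculated chemical-control well. Data come from at least three separate experiments in duplicate.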
# Enterococcus faecalis = assay: Antimicrobial activity against Streptococcus faecalis ATCC 29212 after overnight incubation; type: functional; summary of the method: as §1
# Pseudomonas aeruginosa = assay: Antimicrobial activity against Pseudomonas aeruginosa ATCC 27853 after overnight incubation; type: functional; summary of the method: as §1
# Escherichia coli = assay: Antimicrobial activity against Escherichia coli ATCC 25922 after overnight incubation; type: functional; summary of the method: as §1
# [2] = biological target: T2, DNA topoisomerase 1 (Homo sapiens) (UniProt P11387); assay: Inhibition of human DNA topoisomerase 1 assessed as inhibition of uncoiling of supercoiled Tetrahymena pHOT1 DNA at 800 uM after 30 mins by agarose gel electrophoresis
# T2 sequence (whole entry): T1 sequence (P11387 whole entry)
# Summary of the method: (§2)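 Human placental topoisomerase I (1 unit relaxes 0.5 µg DNA in 15 min at 37 °C) was used with 0.25 µg supercoiled pHOT1 plasmid. Fatty acids in DMSO were tested at final 1000, 800, 500, 100 and 10 µM for 30 min at 37 °C. Reactions were stopped with SDS, then proteinase K (final 0.05 mg/mL, 30 min, 37 °C). Products were run on 1% agarose, stained with ethidium bromide, and bands imaged and quantitated.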
# [3] = biological target: T2, DNA topoisomerase 1 (Homo sapiens); assay: Inhibition of human DNA topoisomerase 1 assessed as inhibition of uncoiling of supercoiled Tetrahymena pHOT1 DNA at > 1000 uM after 30 mins by agarose gel electrophoresis; summary of the method: as §2
# DNA topoisomerase 1 [4] = biological target: T1, DNA topoisomerase 1; assay: Inhibition of human DNA topoisomerase 1
# [5] = biological target: T2, DNA topoisomerase 1 (Homo sapiens); assay: Inhibition of human DNA topoisomerase 1 assessed as inhibition of uncoiling of supercoiled Tetrahymena pHOT1 DNA at […] after 30 mins by agarose gel electrophoresis
compound,measurement,setting,value
CCCCCCCC/C=C\CCCCCCCC(=O)O [OLEIC ACID],IC50,DNA topoisomerase 1 [1],31 µM
CCCCCCCC/C=C/CCCCCCCC(=O)O [ELAIDIC ACID],IC50,DNA topoisomerase 1 [1],> 1000 µM
CCCCCC/C=C\CC/C=C\CCCC(=O)O,MIC,Staphylococcus aureus,80 µM
same,MIC,Enterococcus faecalis,200 µM
same,Activity,Pseudomonas aeruginosa,inactive
same,Activity,Escherichia coli,inactive
same,inhibition,[2],Active
CC(C)CCC/C=C\CC/C=C\CCCC(=O)O,MIC,Staphylococcus aureus,240 µM
same,MIC,Enterococcus faecalis,160 µM
CCCCCCC#CCCC#CCCCC(=O)O,inhibition,[3],inactive
CCCCCCCCCCCCCCCCC/C=C\CC/C=C\CCCC(=O)O,IC50,DNA topoisomerase 1 [4],0.9 µM
CCCCCCCCCCCCCCCC(=O)O [PALMITIC ACID],MIC,Staphylococcus aureus,> 400 µM
same,MIC,Enterococcus faecalis,> 400 µM
same,MIC,Pseudomonas aeruginosa,> 400 µM
same,MIC,Escherichia coli,> 400 µM
same,inhibition,[5],inactive

# Source: ChEMBL document CHEMBL1150144, “Total synthesis and biological evaluation of (5Z,9Z)-5,9-hexadecadienoic acid, an inhibitor of human topoisomerase I” (J Nat Prod, 2002)
